In ChEMBL document CHEMBL4118208, “Design, synthesis and molecular modeling of new 4-phenylcoumarin derivatives as tubulin polymerization inhibitors targeting MCF-7 breast cancer cells” (Bioorg Med Chem, 2018):
Values after ≈ are worked out from the molar mass of the structure shown.

Columns and labels:
MCF7 [1] = test: Growth inhibition of human MCF7 cells at 100 ug/ml after 48 hrs by MTT assay relative to control; assay type: functional; details: MCF7, 48 h, read-out: GI
Outline: (§1)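 Preliminary screen at 100 µg/mL against MCF-7 and normal BJ-1 cells. Values are % inhibition, given as the mean of 3 replicate samples with standard deviation.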

MCF7 [2] = test: Growth inhibition of human MCF7 cells after 48 hrs by MTT assay; assay type: functional, cell-based; details: MCF7, 48 h
[3] = Growth inhibition of human hTERT-BJ1 cells at 100 ug/ml after 48 hrs by MTT assay relative to control; assay type: cell-based, hTERT-BJ; details: read-out: GI; outline: as §1
Tubulin beta-5 chain [4] = biological target: T1, Tubulin beta-5 chain (Homo sapiens, UniProt P07437); test: Potency index, ratio of colchicine IC50 to compound IC50 for tubulin beta polymerization in human MCF7 cells; assay type: cell-based
Tubulin beta-5 chain [5] = biological target: T1, Tubulin beta-5 chain; test: Inhibition of tubulin beta polymerization in human MCF7 cells after 18 to 24 hrs by ELISA based spectrophotometric analysis; assay type: cell-based
MCF7 [6] = test: Cell cycle arrest in human MCF7 cells assessed as accumulation at G2 phase at 11.1 ug/ml after 24 hrs by PI staining based flow cytometry (reference value: 8.59%); assay type: functional
MCF7 [7] = test: Induction of apoptosis in human MCF7 cells assessed as late apoptotic cells at 11.1 ug/ml after 24 hrs by Annexin V-FITC/PI staining based flow cytometry (reference value: 0.09%); assay type: functional
Outline: (§2)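 MCF-7 cells treated at 11.1 µg/mL for 24 h, then labelled with annexin V-FITC and propidium iodide. Green (FITC) and red (PI) fluorescence are read by flow cytometry. Early apoptosis is scored as annexin V+/PI−, late as annexin V+/PI+. DMSO serves as negative control.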

MCF7 [8] = test: Induction of apoptosis in human MCF7 cells assessed as viable cells at 11.1 ug/ml after 24 hrs by Annexin V-FITC/PI staining based flow cytometry (reference value: 97.24%); assay type: functional; details: MCF7, 24 h, read-out: Activity; outline: as §2
MCF7 [9] = test: Induction of apoptosis in human MCF7 cells assessed as early apoptotic cells at 11.1 ug/ml after 24 hrs by Annexin V-FITC/PI staining based flow cytometry (reference value: 0.18%); assay type: functional; outline: as §2
MCF7 [10] = test: Cell cycle arrest in human MCF7 cells assessed as accumulation at pre-G1 phase at 11.1 ug/ml after 24 hrs by PI staining based flow cytometry relative to control; assay type: functional
MCF7 [11] = test: Induction of apoptosis in human MCF7 cells assessed as increase in caspase 7 levels at 11.1 ug/ml after 24 hrs by ELISA relative to control; assay type: functional
Outline: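 Caspase-7 level is measured in MCF-7 cells after treatment at 11.1 µg/mL for 24 h and reported as concentration. Doxorubicin is used as reference.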

MCF7 [12] = test: Induction of apoptosis in human MCF7 cells assessed as necrotic cells at 11.1 ug/ml after 24 hrs by Annexin V-FITC/PI staining based flow cytometry (reference value: 0.37%); assay type: functional; outline: as §2
MCF7 [13] = test: Cell cycle arrest in human MCF7 cells assessed as accumulation at G1 phase at 11.1 ug/ml after 24 hrs by PI staining based flow cytometry (reference value: 61.31%); assay type: functional
MCF7 [14] = test: Cell cycle arrest in human MCF7 cells assessed as apoptotic cells at 11.1 ug/ml after 24 hrs by PI staining based flow cytometry (reference value: 0.64%); assay type: functional
MCF7 [15] = test: Cell cycle arrest in human MCF7 cells assessed as accumulation at G2/M phase at 11.1 ug/ml after 24 hrs by PI staining based flow cytometry relative to control; assay type: functional
MCF7 [16] = test: Cell cycle arrest in human MCF7 cells assessed as accumulation at S phase at 11.1 ug/ml after 24 hrs by PI staining based flow cytometry (reference value: 30.1%); assay type: functional

T1 sequence (P07437 whole entry): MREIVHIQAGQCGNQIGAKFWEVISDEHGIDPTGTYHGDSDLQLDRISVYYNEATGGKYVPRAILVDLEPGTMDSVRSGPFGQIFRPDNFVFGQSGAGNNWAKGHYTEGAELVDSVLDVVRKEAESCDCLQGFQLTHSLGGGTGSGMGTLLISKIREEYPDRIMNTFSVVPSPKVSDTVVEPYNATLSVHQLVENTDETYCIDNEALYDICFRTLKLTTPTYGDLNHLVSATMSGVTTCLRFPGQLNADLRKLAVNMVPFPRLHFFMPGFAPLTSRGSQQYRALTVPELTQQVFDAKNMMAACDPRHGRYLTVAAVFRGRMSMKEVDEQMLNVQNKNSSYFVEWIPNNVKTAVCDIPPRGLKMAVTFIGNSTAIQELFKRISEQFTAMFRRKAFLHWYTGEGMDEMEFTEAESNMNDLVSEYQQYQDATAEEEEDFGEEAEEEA

Row | Compound | inhibition of growth at 100 µg/mL (MCF7 [1]) [%] | IC50 (MCF7 [2]) [µg/mL] | also measured
1 | NNC(=O)COc1ccc2c(-c3ccccc3)cc(=O)oc2c1 | > 70 | 25.2 (≈ 81.2 µM) | –
2 | COc1ccc(/C=N/NC(=O)COc2ccc3c(-c4ccccc4)cc(=O)oc3c2)cc1 | 46.3 | – | –
3 | Cc1cs/c(=N\NC(=O)COc2ccc3c(-c4ccccc4)cc(=O)oc3c2)n1C | > 70 | 36.9 (≈ 87.5 µM) | –
4 | COc1ccc(/C=N/NC(=O)COc2ccc3c(-c4ccccc4)cc(=O)oc3c2)cc1OC | 48.9 | – | –
5 | CC(=O)c1s/c(=N\NC(=O)COc2ccc3c(-c4ccccc4)cc(=O)oc3c2)n(C)c1C | > 70 | 42 (≈ 90.6 µM) | –
6 | CCOC(=O)C(S/C(=N/NC(=O)COc1ccc2c(-c3ccccc3)cc(=O)oc2c1)NC)C(C)=O (configuration not stated) | > 70 | 30.6 (≈ 59.8 µM) | –
7 | Cn1c(-c2ccccc2)cs/c1=N\NC(=O)COc1ccc2c(-c3ccccc3)cc(=O)oc2c1 | > 70 | 9.3 (≈ 19.2 µM) | –
8 | COc1ccc(C2SCC(=O)N2NC(=O)COc2ccc3c(-c4ccccc4)cc(=O)oc3c2)cc1 (configuration not stated) | 64.4 | – | –
9 | O=C(COc1ccc2c(-c3ccccc3)cc(=O)oc2c1)NN1C(=O)CSC1c1ccc(Cl)cc1 (configuration not stated) | > 70 | 16.7 (≈ 32.9 µM) | inhibition at 48 h, 100 ug/ml [3]: 26.9%; Ratio IC50 (Tubulin beta-5 chain [4]): 2.4; IC50 (Tubulin beta-5 chain [5]): 2.89 µM
10 | CCn1c(C)cs/c1=N\NC(=O)COc1ccc2c(-c3ccccc3)cc(=O)oc2c1 | > 70 | 78 (≈ 179 µM) | –
11 | COc1cc(C2SCC(=O)N2NC(=O)COc2ccc3c(-c4ccccc4)cc(=O)oc3c2)cc(OC)c1OC (configuration not stated) | 86.4 | 21.2 (≈ 37.7 µM) | inhibition at 48 h, 100 ug/ml [3]: 16.8%; IC50 (Tubulin beta-5 chain [5]): 6.13 µM
12 | CCn1c(C)c(C(C)=O)s/c1=N\NC(=O)COc1ccc2c(-c3ccccc3)cc(=O)oc2c1 | > 70 | 28 (≈ 58.6 µM) | –
13 | O=C(COc1ccc2c(-c3ccccc3)cc(=O)oc2c1)NN1C(=O)CSC1c1ccc(F)cc1 (configuration not stated) | > 70 | 11.1 (≈ 22.6 µM) | Activity (MCF7 [6]): 43.59%; Activity (MCF7 [7]): 10.63%; viability at 11.1 µg/mL (MCF7 [8]): 79.8%; Activity (MCF7 [9]): 5.49%; inhibition at 48 h, 100 ug/ml [3]: 13.2%; fold change (FC) (MCF7 [10]): 28.6; fold change (FC) (MCF7 [11]): 3.237; Activity (MCF7 [12]): 2.19%; Activity (MCF7 [13]): 38.36%; IC50 (Tubulin beta-5 chain [5]): 9.37 µM; Activity (MCF7 [14]): 18.31%; fold change (FC) (MCF7 [15]): 5; Activity (MCF7 [16]): 18.05%
14 | CCn1c(-c2ccccc2)cs/c1=N\NC(=O)COc1ccc2c(-c3ccccc3)cc(=O)oc2c1 | > 70 | 10.6 (≈ 21.3 µM) | –
15 | O=C(COc1ccc2c(-c3ccccc3)cc(=O)oc2c1)N/N=C/c1ccc(Cl)cc1 | 76.5 | 38.1 (≈ 88 µM) | –
16 | CCN/C(=N\NC(=O)COc1ccc2c(-c3ccccc3)cc(=O)oc2c1)SC(C(C)=O)C(=O)OCC (configuration not stated) | > 70 | 41.9 (≈ 79.7 µM) | –
17 | CCN/C(=N\NC(=O)COc1ccc2c(-c3ccccc3)cc(=O)oc2c1)SC(C)C(=O)OCC (configuration not stated) | 67.1 | – | –
18 | CCOC(=O)C(C)S/C(=N/NC(=O)COc1ccc2c(-c3ccccc3)cc(=O)oc2c1)NC (configuration not stated) | > 70 | 37 (≈ 76.5 µM) | –
19 | O=C(COc1ccc2c(-c3ccccc3)cc(=O)oc2c1)NN1C(=O)CSC1c1ccc(Br)cc1 (configuration not stated) | > 70 | 42 (≈ 76.2 µM) | –
20 | O=C(COc1ccc2c(-c3ccccc3)cc(=O)oc2c1)N/N=C/c1ccc(Br)cc1 | 67.8 | – | –
21 | COc1cc(/C=N/NC(=O)COc2ccc3c(-c4ccccc4)cc(=O)oc3c2)cc(OC)c1OC | 90.7 | 4.3 (≈ 8.8 µM) | –
22 | O=C(COc1ccc2c(-c3ccccc3)cc(=O)oc2c1)N/N=C/c1ccc(F)cc1 | 65.5 | – | –
23 | COc1ccc(C2SCC(=O)N2NC(=O)COc2ccc3c(-c4ccccc4)cc(=O)oc3c2)cc1OC (configuration not stated) | 63.3 | – | –
